These results are taken from ChEMBL document CHEMBL1151808, “Substrate promiscuity of the cyclic dipeptide prenyltransferases from Aspergillus fumigatus ( section sign)” (J Nat Prod, 2009).

Calls of active or inactive are those of the source. No cut-off for these calls is given here.

Assay [1] has as its system Aspergillus fumigatus. The assay is described as follows: Activity at 1.62 uM Aspergillus fumigatus CdpNPT assessed as compound conversion rate at 1 mM after 2 hrs by HPLC analysis in presence of dimethylallyl diphosphate relative to L-tryptophan. In outline:
(§1)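 His6-CdpNPT (1.62 µM) or His6-FtmPT1 (1.68 µM) with 1 mM tryptophan derivative and 2 mM DMAPP in Tris-HCl pH 7.5/CaCl2, 37 °C for 2 or 16 h. MeOH quench, then RP18 HPLC with 30–70% MeOH gradient. Conversion expressed relative to L-tryptophan; two independent assays.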

Assay [2] has as its system Aspergillus fumigatus. The assay is described as follows: Activity at 1.62 uM Aspergillus fumigatus CdpNPT assessed as compound conversion rate at 1 mM after 16 hrs by HPLC analysis in presence of dimethylallyl diphosphate relative to L-tryptophan. In outline: as §1
Assay [3] addresses Tryprostatin B synthase ftmPT1 (Aspergillus fumigatus) (UniProt Q4WAW7). The assay is described as follows: Activity at 1.68 uM Aspergillus fumigatus FtmPT1 assessed as compound conversion rate at 1 mM after 2 hrs by HPLC analysis in presence of dimethylallyl diphosphate relative to L-tryptophan. In outline:
as §1

Assay [4] shares this target. The assay is described as follows: Activity at 1.68 uM Aspergillus fumigatus FtmPT1 assessed as compound conversion rate at 1 mM after 16 hrs by HPLC analysis in presence of dimethylallyl diphosphate relative to L-tryptophan. An outline of the steps: as §1
Assay [5] has the same target. The assay can be described thus: Activity at 0.28 uM Aspergillus fumigatus FtmPT1 assessed as compound conversion at 1 mM after 2 hrs by HPLC analysis in presence of dimethylallyl diphosphate. In outline: (§2)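 Performed in 50 mM Tris-HCl (pH 7.5) with 10 mM CaCl2, 1 mM tryptophan or derivative, and 2 mM DMAPP, using purified His6-tagged recombinant enzyme at 37 °C. Reactions were stopped with an equal volume of MeOH and protein removed by centrifugation. Products were quantified by RP18 HPLC as the conversion rate of substrate. Two independent assays were run.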

Assay [6] has the same target. The assay can be described thus: Activity at 0.54 uM Aspergillus fumigatus FtmPT1 assessed as compound conversion at 1 mM after 2 hrs by HPLC analysis in presence of dimethylallyl diphosphate. In outline: as §2
For assay [7] the target is unchanged. The assay is described as follows: Ratio Kcat to Km for Aspergillus fumigatus FtmPT1 by HPLC analysis relative to L-tryptophan.
For assay [8] the target is unchanged. The assay is described as follows: Activity at 1.68 uM Aspergillus fumigatus FtmPT1 assessed as compound conversion at 1 mM after 2 hrs by HPLC analysis in presence of dimethylallyl diphosphate.
Assay [9] relates to Aspergillus fumigatus. The assay is described as follows: Activity at 1.62 uM Aspergillus fumigatus CdpNPT assessed as compound conversion rate at 1 mM after 2 hrs by HPLC analysis in presence of dimethylallyl diphosphate. In outline:
as §2

Assay [10] has as its target Tryprostatin B synthase ftmPT1 (Aspergillus fumigatus) (UniProt Q4WAW7). The assay can be described thus: Activity at 1.12 uM Aspergillus fumigatus FtmPT1 assessed as compound conversion rate at 1 mM after 16 hrs by HPLC analysis in presence of dimethylallyl diphosphate. An outline of the steps: as §2
The subject of assay [11] is Aspergillus fumigatus. The assay is described as follows: Activity at 0.11 to 1.62 uM Aspergillus fumigatus CdpNPT assessed as product formation at 1 mM after 2 hrs by HPLC analysis. An outline of the steps:
(§3)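 Recombinant His6-CdpNPT (0.11–1.62 µM) with 1 mM substrate and 2 mM DMAPP in 50 mM Tris-HCl pH 7.5, 10 mM CaCl2, 100 µL, 37 °C for 2 h. Heat-inactivated enzyme served as control. Stopped with MeOH, protein spun off, products read by RP18 HPLC as peaks and retention times, conversion from peak areas.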

Assay [12] relates to Aspergillus fumigatus. The assay is described as follows: Activity at Aspergillus fumigatus CdpNPT by HPLC analysis. In outline: (§4)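 Kinetics: 2 mM DMAPP (final) with L-tryptophan up to 5 mM, or cyclic dipeptides, in Tris-HCl pH 7.5/CaCl2 at 37 °C. Products quantified by HPLC. Km and kcat from Lineweaver-Burk and Hanes-Woolf plots; kcat/Km expressed as ratio to L-tryptophan.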

In assay [13] the test system is Aspergillus fumigatus. The assay is described as follows: Activity at 1.62 uM Aspergillus fumigatus CdpNPT assessed as compound conversion rate after 2 hrs by HPLC analysis. An outline of the steps: as §3
For assay [14], the target named is Tryprostatin B synthase ftmPT1 (Aspergillus fumigatus) (UniProt Q4WAW7). The assay can be described thus: Activity at 1.12 uM Aspergillus fumigatus FtmPT1 assessed as compound retention time after 2 hrs by HPLC analysis. In outline:
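His6-FtmPT1 at 1.12 µM, 100 µL, in 50 mM Tris-HCl pH 7.5, 10 mM CaCl2 with DMAPP, 37 °C for 2 h. HPLC product retention time recorded.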

Assay [15] relates to Aspergillus fumigatus. The assay is described as follows: Activity at 1.62 uM Aspergillus fumigatus CdpNPT assessed as compound retention time after 2 hrs by HPLC analysis. In outline:
as §3

Assay [16] has as its system Aspergillus fumigatus. The assay can be described thus: Activity at 0.28 uM Aspergillus fumigatus CdpNPT assessed as compound conversion rate at 1 mM after 2 hrs by HPLC analysis in presence of dimethylallyl diphosphate. An outline of the steps:
as §3

Assay [17] relates to Aspergillus fumigatus. The assay can be described thus: Activity at 0.11 uM Aspergillus fumigatus CdpNPT assessed as compound conversion rate at 1 mM after 2 hrs by HPLC analysis in presence of dimethylallyl diphosphate. An outline of the steps:
as §3

Assay [18] concerns Aspergillus fumigatus. The assay is described as follows: Ratio Kcat to Km for Aspergillus fumigatus CdpNPT by HPLC analysis relative to L-tryptophan. In outline:
as §4

Assay [19] deals with Aspergillus fumigatus. The assay is described as follows: Activity at 0.54 uM Aspergillus fumigatus CdpNPT assessed as compound conversion rate at 1 mM after 2 hrs by HPLC analysis in presence of dimethylallyl diphosphate. An outline of the steps:
as §3

Tryprostatin B synthase ftmPT1 (Aspergillus fumigatus), sequence (Q4WAW7 whole entry): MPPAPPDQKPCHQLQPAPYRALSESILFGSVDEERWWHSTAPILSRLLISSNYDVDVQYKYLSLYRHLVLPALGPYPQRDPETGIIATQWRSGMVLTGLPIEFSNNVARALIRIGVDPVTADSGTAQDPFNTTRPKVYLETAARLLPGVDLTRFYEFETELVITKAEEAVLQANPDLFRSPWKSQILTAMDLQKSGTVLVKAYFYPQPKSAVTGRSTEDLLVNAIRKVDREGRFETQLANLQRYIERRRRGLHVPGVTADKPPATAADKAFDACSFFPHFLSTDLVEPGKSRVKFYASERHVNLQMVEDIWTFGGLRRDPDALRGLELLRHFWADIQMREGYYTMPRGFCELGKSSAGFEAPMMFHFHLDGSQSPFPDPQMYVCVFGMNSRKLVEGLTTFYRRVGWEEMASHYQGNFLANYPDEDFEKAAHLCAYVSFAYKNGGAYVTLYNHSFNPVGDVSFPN

With `NC(Cc1c[nH]c2cc(F)ccc12)C(=O)O` (racemic), the Activity in the assay on Aspergillus fumigatus [1] came out at 17.7%; in the assay with Aspergillus fumigatus [2] it was 13.8%; in [3], 55.1%; in assay [4], 55.5%.
In the same order, the values of `CC(N)(Cc1c[nH]c2ccccc12)C(=O)O` (racemic) are 25%, 24.5%, below 2.3% and 1%.
The like results for `Cc1ccc2[nH]cc(CC(N)C(=O)O)c2c1` (racemic) were, in that order, below 1.5%, 20.2%, below 2.4% and 10.3%.
With `O=C1N[C@@H](Cc2c[nH]c3ccccc23)C(=O)N2CCC[C@@H]12`, the result in [5], in [6] and in assay [8] was Active. In assay [7], the Ratio was found to be 675.
Consider `NCCc1c[nH]c2ccccc12`, for which the Activity in the assay on Aspergillus fumigatus [1] was below 3.3%; with Aspergillus fumigatus [2], below 1%; in assay [3], below 5.3%; in assay [4] it was below 1.1%.
Turning to `N[C@@H](Cc1ccc(O)cc1)C(=O)O`, the outcome (with Aspergillus fumigatus [9]; in assay [10]) was inactive.
With `N[C@@H](Cc1c[nH]c2ccccc12)C(=O)O`, the outcome in the assay with Aspergillus fumigatus [11] was Active. Also, the Michaelis constant (Km) – broadly, the substrate concentration at which the rate is half of its maximum – in the assay with Aspergillus fumigatus [12] was 830 µM. The catalytic constant (kcat) (as a rule, the maximal rate divided by the concentration of active sites) with Aspergillus fumigatus [12] came to 0.005 s⁻¹. Moreover, the Activity was found to be 18.1% in the assay with Aspergillus fumigatus [13], 13.9 min in [14] and 16.5 min in the assay on Aspergillus fumigatus [15].
In the case of `N[C@H](CC(=O)O)Cc1c[nH]c2ccccc12`, the Activity was below 3.4% in the assay with Aspergillus fumigatus [1], below 1.1% with Aspergillus fumigatus [2], below 5.5% in [3] and below 1.1% in assay [4].
On to `Cc1cccc2c(CC(N)C(=O)O)c[nH]c12` (racemic), for which the Activity in the assay on Aspergillus fumigatus [1] amounted to 50.6%; in the assay on Aspergillus fumigatus [2] it was 37.9%; in assay [3], 76.4%; in assay [4], 64.1%.
On to `O=C1N[C@H](Cc2c[nH]c3ccccc23)C(=O)N[C@H]1Cc1ccc(O)cc1`, for which the result in the assay on Aspergillus fumigatus [16], in the assay with Aspergillus fumigatus [17], in the assay with Aspergillus fumigatus [11] and with Aspergillus fumigatus [19] was Active. The Km in the assay on Aspergillus fumigatus [12] was determined as 128 µM. Also, in the assay with Aspergillus fumigatus [12], the turnover number (kcat) was determined as 0.46 s⁻¹. In addition, the Ratio in the assay on Aspergillus fumigatus [18] came out at 598.
Take `N[C@@H](Cc1c[nH]c2ccc(O)cc12)C(=O)O`: the Activity was below 0.8% in the assay with Aspergillus fumigatus [1], below 0.3% in the assay with Aspergillus fumigatus [2], below 1.3% in assay [3] and below 0.3% in [4].
`Cn1cc(CC(N)C(=O)O)c2ccccc21` (racemic): the Activity with Aspergillus fumigatus [1] is below 1.1%; in the assay with Aspergillus fumigatus [2], below 0.3%; in assay [3], below 1.7%; in assay [4] it was below 0.3%.
In the case of `N[C@@H](Cc1c[nH]c2ccc(F)cc12)C(=O)O`, the Activity in the assay with Aspergillus fumigatus [1] is below 0.7%; in the assay with Aspergillus fumigatus [2], 1.9%; in [3], below 1.2%; in [4] it was 4.3%.
Take `O=C(O)Cc1c[nH]c2ccccc12`: the Activity is below 1.7% in the assay on Aspergillus fumigatus [1], 45.3% with Aspergillus fumigatus [2], below 2.8% in assay [3] and below 0.6% in [4].
With `Cc1cccc2[nH]cc(CC(N)C(=O)O)c12` (racemic), the Activity with Aspergillus fumigatus [1] was 72.6%; in the assay on Aspergillus fumigatus [2], 61.4%; in assay [3], 16%; in assay [4] it was 19.4%.
Take `Cc1ccc2c(CC(N)C(=O)O)c[nH]c2c1` (racemic): the Activity is below 0.9% in the assay with Aspergillus fumigatus [1], 13.5% with Aspergillus fumigatus [2], 148% in assay [3] and 96% in [4].
Turning to `NC(Cc1c[nH]c2ccc(Br)cc12)C(=O)O` (racemic), the Activity with Aspergillus fumigatus [1] was below 1.2%; in the assay on Aspergillus fumigatus [2] it was below 0.4%; in assay [3], below 1.9%; in assay [4], below 0.4%.
In the case of `CN[C@@H](Cc1c[nH]c2ccccc12)C(=O)O`, the Activity was 126% with Aspergillus fumigatus [1], 114% with Aspergillus fumigatus [2], below 3.7% in [3] and 29.4% in assay [4].
